# Source: ChEMBL document CHEMBL1122244, “Synthesis and monoamine oxidase inhibitory activities of alpha-allenic amines in vivo and in vitro. Different activities of two enantiomeric allenes” (J Med Chem, 1983)
# Key:
# Monoamine oxidase [1] = target: T1, Monoamine oxidase (Rattus norvegicus, UniProt P19643+P21396); assay: In vitro inhibition of Monoamine oxidase at rat hyphalamic mitochondrial 5-HT by displacing 2.5 uM of [14C]5-HT.; assay type: protein assay
# T1 sequence (P19643 whole entry): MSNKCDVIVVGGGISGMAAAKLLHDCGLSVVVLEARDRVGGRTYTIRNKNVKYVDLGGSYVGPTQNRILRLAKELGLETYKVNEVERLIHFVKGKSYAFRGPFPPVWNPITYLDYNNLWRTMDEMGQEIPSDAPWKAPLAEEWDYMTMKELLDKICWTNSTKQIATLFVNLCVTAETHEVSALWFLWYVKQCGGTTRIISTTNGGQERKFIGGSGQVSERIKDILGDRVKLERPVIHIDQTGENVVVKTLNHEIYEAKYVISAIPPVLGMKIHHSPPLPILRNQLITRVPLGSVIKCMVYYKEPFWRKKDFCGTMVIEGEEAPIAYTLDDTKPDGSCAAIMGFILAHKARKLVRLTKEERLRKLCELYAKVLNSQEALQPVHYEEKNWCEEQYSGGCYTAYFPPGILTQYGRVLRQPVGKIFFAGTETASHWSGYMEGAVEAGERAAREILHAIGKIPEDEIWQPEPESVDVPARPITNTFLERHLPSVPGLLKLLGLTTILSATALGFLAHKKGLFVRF
# T1 sequence (P21396 whole entry): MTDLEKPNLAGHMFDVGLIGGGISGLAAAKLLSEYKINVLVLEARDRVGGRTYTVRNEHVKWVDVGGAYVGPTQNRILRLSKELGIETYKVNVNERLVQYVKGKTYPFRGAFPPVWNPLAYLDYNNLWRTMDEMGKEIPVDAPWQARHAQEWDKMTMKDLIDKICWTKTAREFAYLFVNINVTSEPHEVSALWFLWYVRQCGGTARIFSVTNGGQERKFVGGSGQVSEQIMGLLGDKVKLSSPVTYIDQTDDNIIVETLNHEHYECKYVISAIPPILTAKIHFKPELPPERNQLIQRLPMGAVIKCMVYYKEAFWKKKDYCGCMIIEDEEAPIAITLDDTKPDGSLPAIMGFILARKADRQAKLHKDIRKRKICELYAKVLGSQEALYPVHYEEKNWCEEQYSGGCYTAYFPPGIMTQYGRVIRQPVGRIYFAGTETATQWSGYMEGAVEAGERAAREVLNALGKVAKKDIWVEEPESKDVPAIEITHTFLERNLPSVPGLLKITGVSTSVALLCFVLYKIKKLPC
# Monoamine oxidase [2] = target: T2, Monoamine oxidase (Mus musculus, UniProt Q8BW75+Q64133); assay: Inhibitory activity of Monoamine oxidase at mouse forebrain homogenate by displacing [14C]PEA; assay type: tissue-based
# T2 sequence (Q8BW75 whole entry): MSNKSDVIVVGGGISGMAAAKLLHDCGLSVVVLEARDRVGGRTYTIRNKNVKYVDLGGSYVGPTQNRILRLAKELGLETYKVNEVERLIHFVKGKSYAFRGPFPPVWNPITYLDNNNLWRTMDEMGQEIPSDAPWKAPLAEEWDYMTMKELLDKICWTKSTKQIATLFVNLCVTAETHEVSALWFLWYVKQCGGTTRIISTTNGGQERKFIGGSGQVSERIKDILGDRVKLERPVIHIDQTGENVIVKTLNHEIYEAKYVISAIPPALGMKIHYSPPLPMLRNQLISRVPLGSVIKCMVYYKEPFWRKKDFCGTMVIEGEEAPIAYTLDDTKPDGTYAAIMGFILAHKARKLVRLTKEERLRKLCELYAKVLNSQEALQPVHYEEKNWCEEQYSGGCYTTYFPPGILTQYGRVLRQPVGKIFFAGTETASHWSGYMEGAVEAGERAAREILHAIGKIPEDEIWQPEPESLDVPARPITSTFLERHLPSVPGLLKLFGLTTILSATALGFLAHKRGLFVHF
# T2 sequence (Q64133 whole entry): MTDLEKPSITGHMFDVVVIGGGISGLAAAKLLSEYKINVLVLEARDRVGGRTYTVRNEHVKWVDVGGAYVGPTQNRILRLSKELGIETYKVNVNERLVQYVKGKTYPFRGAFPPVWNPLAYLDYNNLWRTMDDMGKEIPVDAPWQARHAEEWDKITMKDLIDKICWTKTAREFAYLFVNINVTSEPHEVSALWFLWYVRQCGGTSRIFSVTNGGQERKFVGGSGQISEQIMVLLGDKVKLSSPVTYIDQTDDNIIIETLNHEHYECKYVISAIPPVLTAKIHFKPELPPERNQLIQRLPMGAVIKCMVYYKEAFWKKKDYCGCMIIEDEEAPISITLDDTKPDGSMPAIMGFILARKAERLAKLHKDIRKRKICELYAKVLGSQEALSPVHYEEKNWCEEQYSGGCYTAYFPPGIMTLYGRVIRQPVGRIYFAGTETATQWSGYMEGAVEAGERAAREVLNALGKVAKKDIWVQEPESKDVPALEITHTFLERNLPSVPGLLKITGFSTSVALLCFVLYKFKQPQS
# How it was run: (§1)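 Male NMRI mice (18–22 g) dosed ip (0.2 mL/20 g) and killed 1 h later, five per dose. Forebrain was homogenized in 10 vol ice-cold 0.1 M sodium phosphate, pH 7.4, and incubated 10 min at 37 °C with 10 μM [14C]PEA plus 10 μM [3H]5-HT. Acid metabolites were extracted into ethyl acetate and 3H/14C counted in separate channels.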
# Monoamine oxidase [3] = target: T1, Monoamine oxidase; assay: In vitro inhibition of Monoamine oxidase at rat hyphalamic mitochondrial PEA by displacing 2.5 uM of [14C]PEA.; assay type: protein assay
# Monoamine oxidase [4] = target: T2, Monoamine oxidase; assay: Inhibitory activity of Monoamine oxidase at mouse forebrain homogenate by displacing [14C]5-HT; assay type: tissue-based; how it was run: as §1
# Mus musculus [5] = assay: Lowest dose potentiating the awakening effect of phenethylamine (10 mg/kg, subcutaneous) in mice pretreated with reserpine; assay type: functional
# How it was run: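 Mice were pretreated with reserpine 5 mg/kg sc 18 h beforehand. Test compound was given ip 1 h before PEA hydrochloride 10 mg/kg sc.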
# Monoamine oxidase [6] = target: T2, Monoamine oxidase; assay: Inhibitory activity of Monoamine oxidase at mouse forebrain homogenate by displacing [14C]5-HT (serotonin); assay type: tissue-based; conditions: in the assay text read “[3H]5-HT” for “[14C]5-HT”; how it was run: as §1
# Monoamine oxidase [7] = target: T2, Monoamine oxidase; assay: Inhibitory activity of Monoamine oxidase at mouse forebrain homogenate by displacing [14C]PEA (phenethylamine); assay type: tissue-based; how it was run: as §1
# Mus musculus [8] = assay: Lowest dose potentiating the awakening effect of phenethylamine (10 mg/kg, subcutaneous) in mice pretreated with reserpine
# Mus musculus [9] = assay: Compound was injected ip 1 hr prior to 90 mg/kg iv of […] evaluation of tremor in mice; assay type: functional
# How it was run: (§2)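 Test compound given ip 1 h before iv dl-5-HTP, 90 mg/kg, in mice. The 5-HTP syndrome was scored per Ross et al. for head twitches, tremor and abduction. Values are ED50 in μmol/kg ip.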
# Mus musculus [10] = assay: Compound was injected ip 1 hr prior to 90 mg/kg iv of […] evaluation of head twitches in mice; assay type: functional; how it was run: as §2
# Mus musculus [11] = assay: Compound was injected ip 1 hr prior to 90 mg/kg iv of […] evaluation of abduction in mice; assay type: functional; how it was run: as §2
Compound,IC50 (Monoamine oxidase [1]),ED50 (Monoamine oxidase [2]),IC50 (Monoamine oxidase [3]),ED50 (Monoamine oxidase [4]),Potentiation (Mus musculus [5]),ED50 (Monoamine oxidase [6]),ED50 (Monoamine oxidase [7]),Potentiation (Mus musculus [8]),ED50 (Mus musculus [9]),ED50 (Mus musculus [10]),ED50 (Mus musculus [11])
C=C=CCN1CCc2ccccc2C1,7 µM,> 90 µM/kg,4.3 µM,> 90 µM/kg,>90 µM/kg,–,–,–,–,–,–
CC=C=CCN(C)Cc1ccccc1,29 µM,36 µM/kg,15 µM,> 72 µM/kg,–,–,–,–,–,–,–
C=C=C(CN)Cc1ccc(Cl)cc1,0.26 µM,7 µM/kg,0.04 µM,18 µM/kg,35 µM/kg,–,–,–,–,–,–
C#CCN(C)[C@H](C)Cc1ccccc1 [SELEGILINE],–,2 µM/kg,–,> 89 µM/kg,5 µM/kg,–,–,–,–,–,–
C=C=CCNCc1ccccc1,1.8 µM,6 µM/kg,0.15 µM,> 51 µM/kg,26 µM/kg,–,–,–,–,–,–
C=C=CC(C)N(C)Cc1ccccc1 (centres undefined),43 µM,–,> 100 µM,–,–,–,–,–,–,–,–
C=C=C(CN)Cc1ccc(OC)cc1,0.7 µM,16 µM/kg,0.58 µM,39 µM/kg,36 µM/kg,–,–,–,–,–,–
CC=C=CCN(C)Cc1ccccc1.O=C(O)C(=O)O (stereo in doubt; (S)(+)2),51 µM,54 µM/kg,50 µM,> 72 µM/kg,>72 µM/kg,–,–,–,–,–,–
C=C=C(CN)Cc1ccccc1,20 µM,12 µM/kg,0.14 µM,> 26 µM/kg,51 µM/kg,–,–,–,–,–,–
C=C=CCN(C)Cc1ccccc1,8.2 µM,17 µM/kg,0.17 µM,> 48 µM/kg,–,–,–,–,–,–,–
C=C=C(CN)c1ccccc1,7.2 µM,8 µM/kg,0.24 µM,> 39 µM/kg,>79 µM/kg,–,–,–,–,–,–
C=C=CCN(C)C1CCc2ccccc21 (centres undefined),1.8 µM,1.7 µM/kg,0.36 µM,35 µM/kg,9 µM/kg,–,–,–,–,–,–
C=C=CCN(C)C(C)Cc1ccccc1 (centres undefined),0.8 µM,52 µM/kg,4.7 µM,> 69 µM/kg,34 µM/kg,–,–,–,–,–,–
C=C=C(CNC)Cc1ccccc1,6.2 µM,11 µM/kg,0.44 µM,> 38 µM/kg,76 µM/kg,–,–,–,–,–,–
C=C=C(CN)Cc1ccc(C)cc1,1.1 µM,23 µM/kg,0.36 µM,> 38 µM/kg,>38 µM/kg,–,–,–,–,–,–
C=C=C(Cc1ccccc1)CN(C)C,25 µM,54 µM/kg,> 100 µM,> 72 µM/kg,> 72 µM/kg,–,–,–,–,–,–
C#CCN(C)CCCOc1ccc(Cl)cc1Cl [CLORGILINE],–,–,–,–,–,2.6 µM/kg,> 65 µM/kg,>65 µM/kg,–,–,–
C=C=CCN(C)CCCOc1ccc(Cl)cc1Cl,0.004 µM,33 µM/kg,4.6 µM,6 µM/kg,60 µM/kg,–,–,–,5.1 µmol/kg,1.7 µmol/kg,5.4 µmol/kg
CC=C=CCN(C)Cc1ccccc1.O=C(O)C(=O)O (stereo in doubt; (R)(-)2),17 µM,20 µM/kg,2.3 µM,> 36 µM/kg,72 µM/kg,–,–,–,–,–,–
